Bioassay records as filed in PubChem BioAssay.
A selection: hits, their analogues and other compounds. The true share with any hit is near 3.8%.
Kir21 block: inhibitors of mouse Kir2.1 inward-rectifier potassium channel; Inward rectifier potassium channel 2 (Mus musculus), P35561; HEK293-Kir2.1, FluxOR thallium flux fluorescence; stronger effect = lower value; B-score at 10 µM; 310,000 compounds, 0.85% hits; AID 1672, 2009;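 active = fluorescence ratio B-score at or below minus 3 SD of library scores, with starting-brightness B-score within 2 SD, cut at about -4.2 in these data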;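 note: channel flux triggered by added potassium and thallium sulfate stimulus; B-score of peak minus minimum fluorescence over baseline after thallium stimulus; more negative B-score means stronger Kir2.1 block with less thallium influx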
KCNK3 block: human KCNK3 channel inhibitors, primary screen, CHO cells, FluxOR thallium flux, B-score; 340,000 compounds, 0.84% hits; FluxOR fluorescence; stronger effect = lower value; B-score at 10 µM; AID 602410, 2012;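 active = B-score under library mean minus 4 SD, starting fluorescence ratio at most library mean plus 5 SD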;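 note: more negative B-score means stronger inhibition of thallium flux through KCNK3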
KCNQ1 act: potentiators or activators of KCNQ1 channel, primary screen, cell-based, thallium flux, high-throughput. Potassium voltage-gated channel subfamily KQT member 1 (Homo sapiens), P51787. CHO-K1 KCNQ1, thallium flux FluxOR fluorescence; stronger effect = higher value. B-score at 10 µM. 310,000 compounds, 0.35% hits. AID 2648, 2010;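 active = fluorescence ratio B-score, a plate-corrected score, at least three library SD, with initial intensity B-score within 5 SD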
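Assay system: stable KCNQ1 CHO-K1 line; medium: assay buffer, equal DMSO in all wells; timing: 90 min dye loading and 20 min compound exposure, both at room temperature; technique: kinetic FluxOR thallium fluorescence, 10-s 1-Hz baseline, 110-s post-stimulus read; read-out basis: B score of baseline-normalized fluorescence ratio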
KCNQ1 inh: inhibitors of human KCNQ1 channel, primary screen, cell-based, thallium flux, high-throughput | Potassium voltage-gated channel subfamily KQT member 1 (Homo sapiens), P51787 | CHO-K1 KCNQ1, FluxOR thallium flux fluorescence; stronger effect = higher value | B-score at 10 µM | 310,000 compounds, 1.3% hits;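 active = compounds whose thallium flux B-score, printed positive for inhibition, exceeds three library SD while starting fluorescence stays within three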;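 note: channel opened by potassium depolarization with thallium stimulus after 20 min compound exposure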
KCNK9 block: KCNK9 potassium channel inhibitors, primary screen, HEK293 cells, thallium flux | Potassium channel subfamily K member 9 (Homo sapiens), Q9NPC2 | FluxOR thallium flux fluorescence; stronger effect = lower value | B-score at 10 µM | 310,000 compounds, 1.2% hits;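 active = ratio B-score over 3 SD below the library mean, with starting fluorescence within 5 SD of its mean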;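 note: negative B-score means less thallium flux so channel inhibition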
hERG rescue: hERG rescue from dofetilide block, primary screen, cell-based, CHO-hERG, FluxOR thallium flux, dofetilide IC70. Voltage-gated inwardly rectifying potassium channel KCNH2 (Homo sapiens), Q12809. dofetilide IC70 present. activation (rescue from dofetilide block), less the hit threshold, % at 10 µM. 310,000 compounds, 0.51% hits. AID 1511, 2009;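 active = activation above the mean of controls blocked by dofetilide plus 5 SD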;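 note: thallium influx through hERG after potassium depolarization seen as dye fluorescence rise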
KCNQ1 block val: KCNQ1 potassium channel inhibitors, confirmation, cell-based, Tl flux, duplicate. 1,600 compounds, 93% hits. AID 588353, 2011. shares compounds with KCNQ1 inh. KCNQ1 cell line, FluxOR thallium flux fluorescence. inhibition, % at 10 µM;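 active = primary screen active, with duplicate mean exceeding buffer control mean plus 3 SD of buffer wells, cut at about 28% in these data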;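 note: 0% = buffer control ratio and 100% = XE991 inhibitor control ratio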
CHO KCNQ1 ctr: thallium flux effects in parental CHO cells, counter-screen for KCNQ1 inhibitor project, cell-based, Tl flux | shares compounds with KCNQ1 inh | parental CHO-K1, FluxOR thallium flux fluorescence ratio; stronger effect = lower value; zero means no signal rise above baseline | fluorescence ratio (Tl flux) at 10 µM | 1,600 compounds, 21% hits | AID 588366, 2011;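 active = mean of duplicate thallium-flux fluorescence ratios in parental host cells more than 5 SD below the buffer control mean, cut at about 0.38 in these data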;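 note: ratio is peak minus minimum fluorescence divided by baseline fluorescence; actives read low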
KCNQ1 ephys val: KCNQ1 channel inhibitors, confirmation, orthogonal assay, cell-based, automated electrophysiology; AID 624120, 2012; shares compounds with KCNQ1 inh; 490 compounds, 20% hits; KCNQ1-CHO cells, automated patch clamp current; calls only at 10 µM;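 active = KCNQ1 current drop exceeding 3 SD of negative control wells, seen in both duplicate runs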;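 note: steady state current during a 2 s step from -80 to +40 mV; negative values mean current inhibition and positive values mean potentiation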
KCNQ2 inh: KCNQ2 channel inhibition, selectivity assay for KCNQ1 inhibitor project, cell-based; 1,600 compounds, 71% hits; shares compounds with KCNQ1 inh; inhibition, % at 10 µM; KCNQ2 cells, FluxOR thallium flux fluorescence;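 active = mean percent inhibition of the KCNQ2 thallium signal more than 5 SD above the buffer-only control wells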;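 note: KCNQ2 expressed in CHO cells; 0% = buffer control wells and 100% = XE-991 inhibitor control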
Target sequence (O88943 whole entry, looked up): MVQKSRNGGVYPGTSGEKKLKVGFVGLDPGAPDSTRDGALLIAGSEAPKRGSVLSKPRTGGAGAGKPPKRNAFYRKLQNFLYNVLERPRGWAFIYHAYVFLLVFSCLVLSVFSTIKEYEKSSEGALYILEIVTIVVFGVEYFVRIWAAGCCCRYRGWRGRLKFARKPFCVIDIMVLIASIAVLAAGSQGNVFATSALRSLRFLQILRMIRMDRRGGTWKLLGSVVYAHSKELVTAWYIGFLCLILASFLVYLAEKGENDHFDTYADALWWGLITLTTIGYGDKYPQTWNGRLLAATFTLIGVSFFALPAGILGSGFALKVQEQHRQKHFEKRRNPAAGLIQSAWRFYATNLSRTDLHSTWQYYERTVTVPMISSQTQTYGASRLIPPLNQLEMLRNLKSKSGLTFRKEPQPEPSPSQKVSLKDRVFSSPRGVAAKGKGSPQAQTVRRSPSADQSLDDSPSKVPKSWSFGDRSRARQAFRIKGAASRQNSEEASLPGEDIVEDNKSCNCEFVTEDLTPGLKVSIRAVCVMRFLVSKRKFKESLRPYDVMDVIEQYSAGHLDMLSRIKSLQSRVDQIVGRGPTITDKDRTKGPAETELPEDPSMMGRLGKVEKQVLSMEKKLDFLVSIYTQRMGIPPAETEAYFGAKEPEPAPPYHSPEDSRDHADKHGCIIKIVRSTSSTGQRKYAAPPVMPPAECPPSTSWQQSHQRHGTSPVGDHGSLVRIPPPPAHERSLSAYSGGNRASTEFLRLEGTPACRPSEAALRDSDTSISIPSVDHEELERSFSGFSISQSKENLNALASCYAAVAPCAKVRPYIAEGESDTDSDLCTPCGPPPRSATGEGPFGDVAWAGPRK
KCNQ1-KCNE1 inh: KCNQ1/KCNE1 channel inhibition, selectivity assay for KCNQ1 inhibitor project, CHO-K1 cells, thallium flux, FluxOR; shares compounds with KCNQ1 inh; FluxOR thallium flux fluorescence; inhibition, % at 10 µM; 1,600 compounds, 77% hits; AID 652147, 2013;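 active = mean percent inhibition of duplicate wells above the buffer-only control mean plus 3 SD of those controls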;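 note: 0% = buffer only wells and 100% = XE-991 inhibitor control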
KCNK9 inh conf: KCNK9 potassium channel inhibitors, confirmation, HEK293 cells, thallium flux, duplicate; shares compounds with KCNK9 block; inhibition, % at 10 µM; FluxOR thallium flux fluorescence; 4,900 compounds, 43% hits;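 active = thallium signal inhibited by more than 5 SD of the compound-free buffer control wells, on both duplicate plates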;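 note: 0% = assay buffer control wells without compound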
Kir21 sel: mouse Kir2.1 channel inhibition, confirmation, selectivity assay for KCNK9 modulator project, cell-based, HEK293, thallium flux. shares compounds with KCNK9 block. Kir2.1 cells, FluxOR thallium flux fluorescence. inhibition, % at 10 µM. 4,900 compounds, 4% hits. AID 492993, 2010;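 active = thallium signal drop more than 5 SD beyond the mean of the no-compound control wells, seen in both duplicate plates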;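 note: signal is fluorescence rise after thallium addition divided by baseline fluorescence; plate controls were assay buffer only for no effect and full block by chlorpromazine control for full effect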
HEK293 Tl ctr: thallium flux in non-induced HEK293 cells, confirmation, counter-screen for KCNK9 inhibitor project, cell-based, second counter screen, non-induced KCNK9-HEK293. shares compounds with KCNK9 block. FluxOR thallium flux. inhibition, % at 10 µM. 4,900 compounds, 40% hits. AID 492997, 2010;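 active = thallium signal drop beyond 5 SD of the untreated control mean, on both duplicate plates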;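 note: plate controls were buffer only IC0 wells for no effect and SID17386958 at its maximal inhibitory level for full effect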
KCNK3 inh conf: retest of human KCNK3 channel inhibitors, confirmation, CHO cells, FluxOR thallium flux, triplicate; shares compounds with KCNK3 block; FluxOR fluorescence; 0% buffer, 100% carvedilol maximal block; ratio percent of control, % at 10 µM; 2,400 compounds, 99% hits;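 active = ratio percent of control, averaged over triplicates, above buffer control mean plus 5 SD, cut at about 64% in these data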;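 note: ratio is the fluorescence rise from min to max over baseline after thallium stimulus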
KCNK3 uninduced: thallium flux inhibition in non-induced cells, primary screen, counter-screen for KCNK3 inhibitor project, cell-based, non-induced KCNK3 line, FluxOR thallium, triplicate; shares compounds with KCNK3 block; non-induced KCNK3 parental cells; stronger effect = lower value; thallium flux ratio (lower = more inhibition) at 10 µM; 2,400 compounds, 40% hits; AID 651747, 2012;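 active = thallium flux ratio, averaged over three wells, more than 5 SD below the buffer control mean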;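 note: host cells are CHO cells without KCNK3 induction; ratio is peak minus trough fluorescence over baseline then normalized to buffer controls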
* hit, by the source's call; i = inactive; . = no result shown; + = active, no number.

SMILES	Kir21 block	KCNK3 block	KCNQ1 act	KCNQ1 inh	KCNK9 block	hERG rescue	KCNQ1 block val	CHO KCNQ1 ctr	KCNQ2 inh	KCNQ1-KCNE1 inh	KCNK9 inh conf	Kir21 sel	HEK293 Tl ctr	others
COc1cc([N+](=O)[O-])cc2cc(C(=O)N3CCCC3)c(=O)oc12	-0.1	i	i	i	i	-5	.	.	.	.	.	.	.
CSCCC(NC(=O)c1cccc(C)c1)C(=O)OCC(=O)Nc1c(C)nn(-c2ccccc2)c1C (stereo not drawn)	0.06	i	i	i	i	-16	.	.	.	.	.	.	.
CCOC(=O)Nc1nc(-c2ccccc2)c(C(=O)c2ccc(Cl)cc2)s1	0.41	-8.7*	i	7*	-15*	-12	98*	0.36*	94%*	171%*	40%*	i	42%*	KCNK3 inh conf=125*;KCNK3 uninduced=0.16*
COc1ccc(NC(=O)CN2CCN(c3ccccc3)CC2)cc1	0.63	i	i	i	i	-3	.	.	.	.	.	.	.
CCOc1ccccc1-c1cc(C(=O)N/N=C/c2cccnc2)c2ccccc2n1	1.4	i	i	i	i	-6	.	.	.	.	.	.	.
CN(CC(=O)NCc1ccc(F)cc1)CC(=O)Nc1ccc(Cl)c(C(F)(F)F)c1	0.28	-11*	i	8*	i	-17	104*	0.45	87%*	62%*	.	.	.	KCNQ1 ephys val=+;KCNK3 inh conf=113*;KCNK3 uninduced=i
CC(C)(C)NC(=O)Cn1nc(C(F)(F)F)c2c1CCCC2	1.2	i	i	i	i	-5	.	.	.	.	i	i	i
CC(=O)NC1CC2CCCC(C1)N2C(=O)Nc1ccccc1C (stereo not drawn)	.	i	.	.	.	.	.	.	.	.	.	.	.
COc1ccc(NC(=O)c2ccccc2OCc2ccc(F)cc2)c(OC)c1	0.58	-11*	i	8*	-12*	-11	76*	0.45	85%*	108%*	72%*	i	32%*	KCNK3 inh conf=108*;KCNK3 uninduced=i
FC(F)Sc1ccc(NC(=S)NC2CCCCC2)cc1	0.78	-10*	i	10*	i	-20	78*	0.53	i	36%*	.	.	.	KCNK3 inh conf=104*;KCNK3 uninduced=i
CCOc1ccccc1NC(=O)C(OC(=O)c1cc(C)oc1C)c1ccccc1 (stereo not drawn)	-1.3	i	i	6*	-7.9*	-11	82*	0.33*	105%*	86%*	.	.	.	KCNK3 inh conf=106*;KCNK3 uninduced=i
CCn1c(SCC(=O)N2CCN(c3ccccc3)CC2)nc2c(c1=O)SC(C)C2 (stereo not drawn)	-1.4	i	i	i	i	-16	.	.	.	.	.	.	.
COc1ccc(OC)c(NC(=O)NNC(=O)COc2ccc(-c3ccccc3)cc2)c1	0.48	i	i	i	i	-12	.	.	.	.	.	.	.
O=C(c1cc(-c2cccc(Cl)c2)nc2ccccc12)N1CCN(c2ccccn2)CC1	0.2	-9.9*	i	6*	i	-9	69*	0.42	108%*	84%*	.	.	.	KCNK3 inh conf=120*;KCNK3 uninduced=0.12*
CCOc1ccc(OCC)c(NC(=O)Nc2ccc3c(c2)N(C)C(=O)CS3)c1	-0.02	-16*	i	14*	i	-9	82*	0.47	90%*	152%*	.	.	.	KCNK3 inh conf=119*;KCNK3 uninduced=i
CCOC(=O)c1cc2c(ccn2C)n1Cc1ccc(Cl)cc1	0.25	-9.7*	i	6*	-11*	-20	110*	0.37*	68%*	116%*	42%*	i	37%*	KCNK3 inh conf=136*;KCNK3 uninduced=0.13*
Cc1ccc2c(c1)N(S(=O)(=O)c1cc(-c3onc(C)c3C)ccc1C)CCO2	0.09	-11*	i	7*	-7.5*	-10	77*	0.35*	106%*	93%*	.	.	.	KCNK3 inh conf=106*;KCNK3 uninduced=i
CC(=O)Nc1cccc(OCCCNS(=O)(=O)c2ccc(C#N)cc2)c1	-1.7	i	i	i	i	-8	.	.	.	.	.	.	.
